Experimental findings from ChEMBL document CHEMBL1781942, “Microwave-assisted synthesis, crystal structure of pyrazolo[1,5-a]pyrazin-4(5H)-ones and their selective effects on lung cancer cells” (Eur J Med Chem, 2011) are described below.

For data set [1], the system named is A549. The data set is described as follows: Growth inhibition of human A549 cells assessed as cell viability at 8 to 64 uM after 48 hrs by SRB assay. It counts as functional, cell-based. Summed up:
(§1)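 A549 cells (p53 wild-type) in RPMI 1640 with 10% bovine calf serum, seeded at 6250/cm2 in 96-well plates. Exposed 48 h to 8, 16, 32 or 64 µM. SRB read-out gave survival percentage against 0.1% DMSO-treated cells. Means ± SE from three independent experiments.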

Data set [2] deals with A549. Briefly: Cell cycle arrest in human A549 cells assessed as accumulation at […] phase at 64 uM after 48 hrs by propidium iodide staining-based flow cytometry (reference value: 1.94 %). It counts as functional. Background: In flow cytometry, cells or beads pass a laser one at a time.
In data set [3] the test system is A549. The data set is described as follows: Cell cycle arrest in human A549 cells assessed as accumulation at G1 phase at 64 uM after 48 hrs by propidium iodide staining-based flow cytometry relative to control. It counts as functional.
The subject of data set [4] is NCI-H322. The data set is described as follows: Induction of apoptosis in human NCI-H322 cells expressing P53 mutant assessed as DNA fragmentation at 32 to 64 uM after 48 hrs by Hoechst 33258 staining-based fluorescence microscopy. It counts as functional, cell-based. Summed up:
(§2)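 H322 or H1299 cells treated 48 h at 32 or 64 µM versus 0.1% DMSO. Fixed in 4% formaldehyde in PBS for 10 min, then stained with 2 µg/mL Hoechst 33258, 30 min, 37 °C, and washed with PBS. Condensed, intensely stained nuclei counted as apoptotic under fluorescence microscopy. At least 500 cells counted; triplicate.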

For data set [5], the system named is A549. The data set is described as follows: Cell cycle arrest in human A549 cells assessed as accumulation at S phase at 64 uM after 48 hrs by propidium iodide staining-based flow cytometry (reference value: 30.36 %). It counts as functional.
Data set [6] has as its system NCI-H1299. Briefly: Induction of apoptosis in human p53-null H1299 cells assessed as DNA fragmentation at 32 to 64 uM after 48 hrs by Hoechst 33258 staining-based fluorescence microscopy. It counts as functional, cell-based. Summed up:
as §2

The test system of data set [7] is A549. Briefly: Cell cycle arrest in human A549 cells assessed as accumulation at G2 phase at 64 uM after 48 hrs by propidium iodide staining-based flow cytometry (reference value: 11.52 %). It counts as functional.
Data set [8] relates to NCI-H1299. The data set is described as follows: Growth inhibition of human H1299 cells assessed as cell viability after 48 hrs by SRB assay. It counts as functional, cell-based. Summed up:
(§3)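 H1299 (p53-null) or H322 (p53-mutant) cells in RPMI 1640 with 10% bovine calf serum, seeded at 6250/cm2. Treated 48 h at 16, 32 or 64 µM. SRB assay, survival relative to 0.1% DMSO solvent control. Means ± SE, three independent experiments.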

Data set [9] deals with A549. The data set is described as follows: Induction of necrosis in human A549 cells assessed as LDH release at 64 uM after 48 hrs. It counts as functional, cell-based. Summed up:
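A549 cells exposed 48 h to 64 µM or 0.1% DMSO control. Culture medium collected and lactate dehydrogenase measured with a commercial kit, absorbance at 440 nm. Mean ± SE, n = 3.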
(In general: LDH in the medium is a marker of cell lysis.)

A short description of data set [10]: Cytotoxicity against human embryonic lung cells assessed as growth inhibition at 32 to 64 uM after 48 hrs by SRB assay. It counts as cell-based. The method, boiled down:
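Human embryo lung cells grown in RPMI 1640 with 10% bovine calf serum, seeded at 6250/cm2, treated 48 h at 32 or 64 µM. Controls were 0.1% DMSO vehicle and 5-FU as positive control. Viability by SRB, relative to DMSO-treated cells. Means ± SE, three independent experiments.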
(In general: Sulforhodamine B stains cellular protein and so reports cell mass.)

The subject of data set [11] is NCI-H322. Briefly: Growth inhibition of human NCI-H322 cells assessed as cell viability after 48 hrs by SRB assay. It counts as functional, cell-based. The method, boiled down:
as §3

The subject of data set [12] is A549. Briefly: Growth inhibition of human A549 cells assessed as cell viability after 48 hrs by SRB assay. It counts as functional, cell-based. The method, boiled down:
as §1

Data set [13] concerns NCI-H322. The data set is described as follows: Induction of apoptosis in human NCI-H322 cells expressing P53 mutant assessed as chromatin condensation at 32 to 64 uM after 48 hrs by Hoechst 33258 staining-based fluorescence microscopy. It counts as functional, cell-based. The method, boiled down:
as §2

In data set [14] the test system is NCI-H1299. Briefly: Induction of apoptosis in human p53-null H1299 cells assessed as chromatin condensation at 32 to 64 uM after 48 hrs by Hoechst 33258 staining-based fluorescence microscopy. It counts as functional, cell-based. Summed up: as §2
The subject of data set [15] is A549. Briefly: Induction of apoptosis in human A549 cells expressing p53 assessed as chromatin condensation at 16 to 64 uM after 48 hrs by Hoechst 33258 staining-based fluorescence microscopy. It counts as functional, cell-based. Summed up:
(§4)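 Live A549 cells treated 48 h at 16, 32 or 64 µM, or with 0.1% DMSO. Stained in medium with 10 µg/mL Hoechst 33258 for 10 min at 37 °C, washed with PBS. Fluorescence microscopy (200×) scored intense local nuclear staining as apoptotic. At least 500 cells counted; triplicate.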

The test system of data set [16] is A549. The data set is described as follows: Induction of apoptosis in human A549 cells expressing p53 assessed as DNA fragmentation at 16 to 64 uM after 48 hrs by Hoechst 33258 staining-based fluorescence microscopy. It counts as functional, cell-based. Summed up: as §4

Activity calls are given as the source filed them. The calls are words filed in the database; no cut-off is given here.

For the compound `COc1ccc(-c2cc3n(n2)CCN(CCCO)C3=O)cc1`, in the data set on A549 [1], the “growth inhibition (GI)” value was “inactive”.

`O=C1c2cc(-c3ccccc3)nn2CCN1CCOCCO`: the “growth inhibition (GI)” value with A549 [1] is “inactive”.

Take `O=C1c2cc(-c3ccc(Cl)cc3)nn2CCN1CCCO`: the Activity is given as 1.92% with A549 [2]; 32% in the data set with A549 [3]; 3.83% in the data set on A549 [5]; 5.54% with A549 [7]; “Non-toxic” in data set [10]. The result with NCI-H322 [4], in the data set with NCI-H1299 [6], in the data set with NCI-H322 [13] and in the data set on NCI-H1299 [14] was Active. Besides, the “growth inhibition (GI)” value with NCI-H1299 [8], with NCI-H322 [11] and with A549 [12] was “Dose-dependent effect” each time. Also, the result with A549 [9], in the data set with A549 [15] and in the data set with A549 [16] was inactive.

`COc1ccc(-c2cc3n(n2)CCN(CCOCCO)C3=O)cc1`: the “growth inhibition (GI)” value in the data set with A549 [1] was “inactive”.

Turning to `O=C1c2cc(-c3ccc(Cl)cc3)nn2CCN1CCOCCO`, the Activity was 1.93% with A549 [2]; 13% with A549 [3]; 20.98% with A549 [5]; 7.86% in the data set with A549 [7]; “Non-toxic” in data set [10]. In addition, the result in the data set on NCI-H322 [4], with NCI-H1299 [6], in the data set on NCI-H322 [13] and in the data set on NCI-H1299 [14] was Active. Further, the “growth inhibition (GI)” value in the data set with NCI-H1299 [8], with NCI-H322 [11] and in the data set with A549 [12] was “Dose-dependent effect” throughout. Also, the result in the data set on A549 [9], with A549 [15] and in the data set on A549 [16] was inactive.

As for `O=C1c2cc(-c3ccccc3)nn2CCN1CCN1CCOCC1`, the “growth inhibition (GI)” value in the data set on A549 [1] is “inactive”.

As for `O=C1c2cc(-c3ccccc3)nn2CCN1CCO`, the “growth inhibition (GI)” value in the data set on A549 [1] was “inactive”.

`O=C1c2cc(-c3ccc(Cl)cc3)nn2CCN1CCN1CCOCC1`: the Activity with A549 [2] is reported as 1.94%; in the data set with A549 [3], 27%; with A549 [5], 7.6%; in the data set on A549 [7] it was 6.83%; in data set [10], “Non-toxic”. For the same compound, the outcome in the data set on NCI-H322 [4], with NCI-H1299 [6], in the data set with NCI-H322 [13] and in the data set on NCI-H1299 [14] was Active. Also, the “growth inhibition (GI)” value in the data set with NCI-H1299 [8], in the data set on NCI-H322 [11] and in the data set with A549 [12] was “Dose-dependent effect” in each case. For the same compound, the result in the data set on A549 [9], with A549 [15] and in the data set on A549 [16] was inactive.

In the case of `COc1ccc(-c2cc3n(n2)CCN(CCN2CCOCC2)C3=O)cc1`, the “growth inhibition (GI)” value in the data set with A549 [1] was “inactive”.

Consider `O=C1c2cc(-c3ccc(Cl)cc3)nn2CCN1CCO`, for which the Activity in the data set with A549 [2] is 1.95%; with A549 [3], 18%; in the data set with A549 [5] it was 18.02%; with A549 [7] it was 5.37%; in [10], “Non-toxic”. In addition, the result in the data set with NCI-H322 [4], with NCI-H1299 [6], with NCI-H322 [13] and in the data set on NCI-H1299 [14] was Active. In addition, the “growth inhibition (GI)” value in the data set with NCI-H1299 [8], in the data set with NCI-H322 [11] and in the data set with A549 [12] was “Dose-dependent effect” each time. Moreover, the outcome in the data set with A549 [9], with A549 [15] and in the data set with A549 [16] was inactive.

On to `O=C1c2cc(-c3ccccc3)nn2CCN1CCCO`, for which the “growth inhibition (GI)” value in the data set with A549 [1] is “inactive”.

Consider `COc1ccc(-c2cc3n(n2)CCN(CCO)C3=O)cc1`, for which, in the data set with A549 [1], the “growth inhibition (GI)” value was “inactive”.
